Reference: publication PMC5198968 (Cancer Science, 2016)
“And” between values parts separate entries of the source, which are not always exact repeats. Equal values may be shown once. “Also recorded” adds a separate entry of the source.

System: Japanese patients with advanced hepatocellular carcinoma
Experiment: Adverse events
Assay type: in vivo, human
How it was run: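 Oral test compound given twice daily, continuously, in 28-day cycles until progression or unacceptable AEs. Group I had mild liver impairment (Child–Pugh 5–6) and group II moderate impairment (Child–Pugh 7 or raised AST/ALT). AEs were recorded over the observation period and graded by CTCAE v3.0. The treated set was every patient receiving at least one dose, and analyses were descriptive.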

[1] = Group I (mild liver impairment), 150 mg b.i.d., n = 4
[2] = Group I (mild liver impairment), 200 mg b.i.d., n = 12
[3] = Group I (mild liver impairment), all patients, n = 16
[4] = Group I (mild liver impairment), n = 16, all grades
[5] = Group I (mild liver impairment), n = 16, grade ≥3
[6] = Group II (moderate liver impairment), 100 mg b.i.d., n = 3
[7] = Group II (moderate liver impairment), 150 mg b.i.d., n = 4
[8] = Group II (moderate liver impairment), 200 mg b.i.d., n = 7
[9] = Group II (moderate liver impairment), all patients, n = 14
[10] = Group II (moderate liver impairment), n = 14, all grades
[11] = Group II (moderate liver impairment), n = 14, grade ≥3

Compound: COC(=O)c1ccc2c(c1)NC(=O)/C2=C(\Nc1ccc(N(C)C(=O)CN2CCN(C)CC2)cc1)c1ccccc1 [nintedanib]
- AEs leading to nintedanib discontinuation [1]: 0 (0.0) n (%)
- AEs leading to nintedanib dose reduction [1]: 0 (0.0) n (%)
- Any AE [1]: 4 (100.0) n (%)
- Investigator-defined drug-related AE [1]: 3 (75.0) n (%)
- Other significant AEs (leading to dose reduction or permanent discontinuation of nintedanib) [1]: 0 (0.0) n (%)
- Serious AEs [1]: 0 (0.0) n (%)
- Serious AEs: Fatal [1]: 0 (0.0) n (%)
- Serious AEs: Immediately life-threatening [1]: 0 (0.0) n (%)
- Serious AEs: Prolonged hospitalization [1]: 0 (0.0) n (%)
- Serious AEs: Required hospitalization [1]: 0 (0.0) n (%)
- AEs leading to nintedanib discontinuation [2]: 0 (0.0) n (%)
- AEs leading to nintedanib dose reduction [2]: 5 (41.7) n (%)
- Any AE [2]: 12 (100.0) n (%)
- Investigator-defined drug-related AE [2]: 11 (91.7) n (%)
- Other significant AEs (leading to dose reduction or permanent discontinuation of nintedanib) [2]: 5 (41.7) n (%)
- Serious AEs [2]: 4 (33.3) n (%)
- Serious AEs: Fatal [2]: 0 (0.0) n (%)
- Serious AEs: Immediately life-threatening [2]: 0 (0.0) n (%)
- Serious AEs: Prolonged hospitalization [2]: 0 (0.0) n (%)
- Serious AEs: Required hospitalization [2]: 4 (33.3) n (%)
- AEs leading to nintedanib discontinuation [3]: 0 (0.0) n (%)
- AEs leading to nintedanib dose reduction [3]: 5 (31.3) n (%)
- Any AE [3]: 16 (100.0) n (%)
- Investigator-defined drug-related AE [3]: 14 (87.5) n (%)
- Other significant AEs (leading to dose reduction or permanent discontinuation of nintedanib) [3]: 5 (31.3) n (%)
- Serious AEs [3]: 4 (25.0) n (%)
- Serious AEs: Fatal [3]: 0 (0.0) n (%)
- Serious AEs: Immediately life-threatening [3]: 0 (0.0) n (%)
- Serious AEs: Prolonged hospitalization [3]: 0 (0.0) n (%)
- Serious AEs: Required hospitalization [3]: 4 (25.0) n (%)
- Abdominal pain [4]: 4 (25.0)
- Any AE [4]: 16 (100)
- Ascites [4]: 1 (6.3)
- Decreased appetite [4]: 6 (37.5)
- Decreased platelet count [4]: 2 (12.5)
- Diarrhea [4]: 8 (50.0)
- Fatigue [4]: 3 (18.8)
- Hyperuricemia [4]: 1 (6.3)
- Hypoalbuminemia [4]: 2 (12.5)
- Increased ALT [4]: 1 (6.3)
- Increased AST [4]: 4 (25.0)
- Increased blood bilirubin [4]: 1 (6.3)
- Malaise [4]: 4 (25.0)
- Malignant neoplasm progression [4]: 1 (6.3)
- Nausea [4]: 7 (43.8)
- Neutropenia [4]: 2 (12.5)
- Pyrexia [4]: 2 (12.5)
- Vomiting [4]: 6 (37.5)
- Abdominal pain [5]: 0 (0.0)
- Any AE [5]: 7 (43.8)
- Ascites [5]: 0 (0.0)
- Decreased appetite [5]: 0 (0.0)
- Decreased platelet count [5]: 2 (12.5)
- Diarrhea [5]: 1 (6.3)
- Fatigue [5]: 1 (6.3)
- Hyperuricemia [5]: 0 (0.0)
- Hypoalbuminemia [5]: 0 (0.0)
- Increased ALT [5]: 0 (0.0)
- Increased AST [5]: 0 (0.0)
- Increased blood bilirubin [5]: 0 (0.0)
- Malaise [5]: 0 (0.0)
- Malignant neoplasm progression [5]: 0 (0.0)
- Nausea [5]: 0 (0.0)
- Neutropenia [5]: 0 (0.0)
- Pyrexia [5]: 0 (0.0)
- Vomiting [5]: 0 (0.0)
- AEs leading to nintedanib discontinuation [6]: 0 (0.0) n (%)
- AEs leading to nintedanib dose reduction [6]: 1 (33.3) n (%)
- Any AE [6]: 3 (100.0) n (%)
- Investigator-defined drug-related AE [6]: 3 (100.0) n (%)
- Other significant AEs (leading to dose reduction or permanent discontinuation of nintedanib) [6]: 1 (33.3) n (%)
- Serious AEs [6]: 1 (33.3) n (%)
- Serious AEs: Fatal [6]: 0 (0.0) n (%)
- Serious AEs: Immediately life-threatening [6]: 0 (0.0) n (%)
- Serious AEs: Prolonged hospitalization [6]: 0 (0.0) n (%)
- Serious AEs: Required hospitalization [6]: 1 (33.3) n (%)
- AEs leading to nintedanib discontinuation [7]: 0 (0.0) n (%)
- AEs leading to nintedanib dose reduction [7]: 1 (25.0) n (%)
- Any AE [7]: 4 (100.0) n (%)
- Investigator-defined drug-related AE [7]: 4 (100.0) n (%)
- Other significant AEs (leading to dose reduction or permanent discontinuation of nintedanib) [7]: 1 (25.0) n (%)
- Serious AEs [7]: 2 (50.0) n (%)
- Serious AEs: Fatal [7]: 1 (25.0) n (%)
- Serious AEs: Immediately life-threatening [7]: 0 (0.0) n (%)
- Serious AEs: Prolonged hospitalization [7]: 0 (0.0) n (%)
- Serious AEs: Required hospitalization [7]: 2 (50.0) n (%)
- AEs leading to nintedanib discontinuation [8]: 0 (0.0) n (%)
- AEs leading to nintedanib dose reduction [8]: 1 (14.3) n (%)
- Any AE [8]: 7 (100.0) n (%)
- Investigator-defined drug-related AE [8]: 5 (71.4) n (%)
- Other significant AEs (leading to dose reduction or permanent discontinuation of nintedanib) [8]: 1 (14.3) n (%)
- Serious AEs [8]: 3 (42.9) n (%)
- Serious AEs: Fatal [8]: 1 (14.3) n (%)
- Serious AEs: Immediately life-threatening [8]: 1 (14.3) n (%)
- Serious AEs: Prolonged hospitalization [8]: 1 (14.3) n (%)
- Serious AEs: Required hospitalization [8]: 3 (42.9) n (%)
- AEs leading to nintedanib discontinuation [9]: 0 (0.0) n (%)
- AEs leading to nintedanib dose reduction [9]: 3 (21.4) n (%)
- Any AE [9]: 14 (100.0) n (%)
- Investigator-defined drug-related AE [9]: 12 (85.7) n (%)
- Other significant AEs (leading to dose reduction or permanent discontinuation of nintedanib) [9]: 3 (21.4) n (%)
- Serious AEs [9]: 6 (42.9) n (%)
- Serious AEs: Fatal [9]: 2 (14.3) n (%)
- Serious AEs: Immediately life-threatening [9]: 1 (7.1) n (%)
- Serious AEs: Prolonged hospitalization [9]: 1 (7.1) n (%)
- Serious AEs: Required hospitalization [9]: 6 (42.9) n (%)
- Abdominal pain (upper abdominal pain for group II) [10]: 2 (14.3)
- Any AE [10]: 14 (100)
- Ascites [10]: 7 (50.0)
- Decreased appetite [10]: 7 (50.0)
- Decreased platelet count [10]: 1 (7.1)
- Diarrhea [10]: 6 (42.9)
- Fatigue [10]: 5 (35.7)
- Hyperuricemia [10]: 3 (21.4)
- Hypoalbuminemia [10]: 6 (42.9)
- Increased ALT [10]: 4 (28.6)
- Increased AST [10]: 5 (35.7)
- Increased blood bilirubin [10]: 4 (28.6)
- Lymphopenia [10]: 2 (14.3)
- Malaise [10]: 3 (21.4)
- Malignant neoplasm progression [10]: 4 (28.6)
- Nausea [10]: 5 (35.7)
- Neutropenia [10]: 3 (21.4)
- Pyrexia [10]: 4 (28.6)
- Vomiting [10]: 3 (21.4)
- Abdominal pain (upper abdominal pain for group II) [11]: 0 (0.0)
- Any AE [11]: 11 (78.6)
- Ascites [11]: 1 (7.1)
- Decreased appetite [11]: 0 (0.0)
- Decreased platelet count [11]: 0 (0.0)
- Diarrhea [11]: 0 (0.0)
- Fatigue [11]: 0 (0.0)
- Hyperuricemia [11]: 2 (14.3)
- Hypoalbuminemia [11]: 1 (7.1)
- Increased ALT [11]: 2 (14.3)
- Increased AST [11]: 3 (21.4)
- Increased blood bilirubin [11]: 0 (0.0)
- Lymphopenia [11]: 2 (14.3)
- Malaise [11]: 0 (0.0)
- Malignant neoplasm progression [11]: 2 (14.3)
- Nausea [11]: 0 (0.0)
- Neutropenia [11]: 2 (14.3)
- Pyrexia [11]: 0 (0.0)
- Vomiting [11]: 0 (0.0)
- Discontinuation of nintedanib due to AEs (both groups): No patients discontinued nintedanib due to adverse events; also recorded: No patients discontinued nintedanib due to AEs
- Drug-related fatal AEs (both groups): No drug‐related fatal AEs were reported
- Hypertension at grade ≥3 (both groups): not reported by any patients
- Ascites, any grade (group I): 6.3%
- Bleeding, incidence (group I): 12.5%
- Decreased appetite, any grade (group I): 37.5%
- Diarrhea, any grade (group I): 50.0%
- Fatigue, any grade (group I): 18.8%
- Hand-foot skin reaction (group I): one patient in group I
- Hypertension, incidence (group I): 12.5%
- Hypoalbuminemia, any grade (group I): 12.5%
- Increased AST, any grade (group I): 25.0%
- Nausea, any grade (group I): 43.8%
- Serious AEs considered drug-related by the investigator (group I): grade 3 immune thrombocytopenic purpura and grade 3 hyponatremia
- Thromboembolic events at grade ≥3 (group I): no patients in group I
- Thromboembolic events, incidence (group I): 0.0%
- Vomiting, any grade (group I): 37.5%
- Patients with dose reduction of nintedanib due to AEs (group I (five patients, all on 200 mg)): 31% and 31.3%
- Patients with serious AEs (all requiring hospitalization) (group I (four patients)): 25.0%
- Patients with adverse events at grade ≥3 (group I (seven patients)): 43.8%
- Ascites, any grade (group II): 50.0%
- Bleeding at grade ≥3 (group II): no patients in group II
- Bleeding, incidence (group II): 14.3%
- Decreased appetite, any grade (group II): 50.0%
- Diarrhea, any grade (group II): 42.9%
- Fatigue, any grade (group II): 35.7%
- Hand-foot skin reaction (group II): no patients in group II
- Hypertension, incidence (group II): 21.4%
- Hypoalbuminemia, any grade (group II): 42.9%
- Increased AST, any grade (group II): 35.7%
- Nausea, any grade (group II): 35.7%
- Serious AEs considered drug-related by the investigator (group II): grade 2 gastroenteritis, grade 3 drug‐induced liver injury, and grade 2 pyrexia
- Thromboembolic events, incidence (group II): 7.1%
- Vomiting, any grade (group II): 21.4%
- Patients with adverse events at grade ≥3 (group II (11 patients)): 78.6%
- Thromboembolic events at grade ≥3 (group II (one patient)): 7.1%
- Patients with serious AEs (all requiring hospitalization) (group II (six patients)): 42.9%
- Patients with dose reduction of nintedanib due to AEs (group II (three patients, one from each dose)): 21% and 21.4%
